Results as given in ChEMBL document CHEMBL1129972 (J Med Chem, 1997).
Bridge positions count the residues as written; N and C are the ends. Square brackets hold non-standard residues; d marks the D form. Peptide text beside a SMILES is read from it. Pen = CC(C)(S)[C@H](N)C(=O)O; hCys = N[C@@H](CCS)C(=O)O

What was measured:
Oryctolagus cuniculus [1] = species: Oryctolagus cuniculus; assay: Concentration which produces 50% of maximal contractile response at rabbit aorta strips; assay type: functional
Outline: (§1)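 Thoracic aortic rings (2 mm) from male New Zealand white rabbits (2.5–3.5 kg, pentobarbitone-anesthetized) in Krebs' bicarbonate buffer, 38.5 °C, pH 7.4, 95% O2/5% CO2; isometric tension, 2 g resting, ~90 min equilibration with one 300 nM Ang II challenge. Control cumulative Ang II curve (3×10^-10–10^-7 M), then cumulative test-compound curve 3×10^-10–10^-5 M; response as % of control Ang II maximum.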

[2] = molecular target: T1, Angiotensin II receptor (AT-1) type-1 (Rattus norvegicus, UniProt P29089+P25095); assay: Inhibitory concentration against [125 I]Ang II binding to rat pituitary membranes Angiotensin II receptor type 1 without 0.2% bovine serum albumin
T1 sequence (P29089 whole entry): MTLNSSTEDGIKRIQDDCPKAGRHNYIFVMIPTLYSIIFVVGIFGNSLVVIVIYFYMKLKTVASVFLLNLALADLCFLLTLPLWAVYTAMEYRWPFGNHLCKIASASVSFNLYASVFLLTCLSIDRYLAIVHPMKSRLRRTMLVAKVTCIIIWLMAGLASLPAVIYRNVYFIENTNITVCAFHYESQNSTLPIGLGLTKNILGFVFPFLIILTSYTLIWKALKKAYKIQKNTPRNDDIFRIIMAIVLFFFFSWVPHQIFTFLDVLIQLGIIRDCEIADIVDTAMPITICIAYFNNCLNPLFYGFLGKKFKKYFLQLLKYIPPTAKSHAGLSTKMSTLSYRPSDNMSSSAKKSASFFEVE
T1 sequence (P25095 whole entry): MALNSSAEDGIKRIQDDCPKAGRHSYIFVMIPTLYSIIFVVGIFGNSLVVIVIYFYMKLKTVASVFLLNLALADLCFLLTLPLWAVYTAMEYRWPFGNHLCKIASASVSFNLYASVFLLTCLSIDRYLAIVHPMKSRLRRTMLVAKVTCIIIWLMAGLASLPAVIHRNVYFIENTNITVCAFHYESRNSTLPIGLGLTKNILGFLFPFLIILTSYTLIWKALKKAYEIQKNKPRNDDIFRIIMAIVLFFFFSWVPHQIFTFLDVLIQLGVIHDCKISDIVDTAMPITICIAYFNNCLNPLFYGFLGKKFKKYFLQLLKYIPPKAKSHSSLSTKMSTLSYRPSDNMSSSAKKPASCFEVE

[3] = molecular target: T1, Angiotensin II receptor (AT-1) type-1; assay: Inhibitory concentration against specific binding of [125 I]Ang II to rat pituitary membranes (Angiotensin II receptor, type 1) in presence of 0.2% bovine serum albumin; assay type: cell membranes, Membrane
Oryctolagus cuniculus [4] = species: Oryctolagus cuniculus; assay: Contractile activity in isolated rabbit aortic rings; assay type: functional, Aorta; outline: as §1

SMILES	EC50 (Oryctolagus cuniculus [1])	IC50 [2]	IC50 [3]	pD2 (Oryctolagus cuniculus [4])
CC[C@H](C)[C@@H](C(=O)N[C@@H](Cc1c[nH]cn1)C(=O)N1CCC[C@H]1C(=O)N[C@@H](Cc1ccccc1)C(=O)O)N1CCC(CNC(=O)[C@H](CCCN=C(N)N)NC(=O)[C@@H](N)CC(=O)O)=C[C@@H](Cc2ccc(O)cc2)C1=O	830 nM	2.8 nM		
CC[C@H](C)[C@@H](C(=O)N[C@@H](Cc1c[nH]cn1)C(=O)N1CCC[C@H]1C(=O)N[C@@H](Cc1ccccc1)C(=O)O)N1CCC(CNC(=O)[C@H](CCCN=C(N)N)NC(=O)[C@@H](N)CC(=O)O)=C[C@H](Cc2ccc(O)cc2)C1=O		2 nM		
NC(N)=NCCC[C@H](NC(=O)[C@@H](N)CC(=O)O)C(=O)N[C@H]1CSSC[C@@H](C(=O)N[C@@H](Cc2c[nH]cn2)C(=O)N2CCC[C@H]2C(=O)N[C@@H](Cc2ccccc2)C(=O)O)NC(=O)[C@H](Cc2ccc(O)cc2)NC1=O (H-DRCYCHPF-OH; disulfide 3-5)		2.9 nM	28 nM	
NC(N)=NCCC[C@H](NC(=O)[C@@H](N)CC(=O)O)C(=O)N[C@H]1CCSSCC[C@@H](C(=O)N[C@@H](Cc2c[nH]cn2)C(=O)N2CCC[C@H]2C(=O)N[C@@H](Cc2ccccc2)C(=O)O)NC(=O)[C@H](Cc2ccc(O)cc2)NC1=O (H-DR[hCys]Y[hCys]HPF-OH; disulfide 3-5)		1.7 nM	15.4 nM	8.48

More lines, main results first:

EC50 (Oryctolagus cuniculus [1])	IC50 [2]	IC50 [3]	SMILES	pD2 (Oryctolagus cuniculus [4])
	> 100000 nM		CC[C@H](C)[C@@H](C(=O)N[C@@H](Cc1c[nH]cn1)C(=O)N1CCC[C@H]1C(=O)N[C@@H](Cc1ccccc1)C(=O)O)N1Cc2cc(NC(=O)[C@H](CCCN=C(N)N)NC(=O)[C@@H](N)CC(=O)O)ccc2[C@H](Cc2ccc(O)cc2)C1=O	
2.6 nM			CC[C@H](C)[C@H](NC(=O)[C@H](Cc1ccc(O)cc1)NC(=O)[C@@H](NC(=O)[C@H](CCCNC(=N)N)NC(=O)[C@@H](N)CC(=O)O)C(C)C)C(=O)N[C@@H](Cc1cnc[nH]1)C(=O)N1CCC[C@H]1C(=O)N[C@@H](Cc1ccccc1)C(=O)O [ANGIOTENSIN II]	
217 nM	0.9 nM	3.8 nM	CC1(C)SSC(C)(C)[C@@H](C(=O)N[C@@H](Cc2c[nH]cn2)C(=O)N2CCC[C@H]2C(=O)N[C@@H](Cc2ccccc2)C(=O)O)NC(=O)[C@H](Cc2ccc(O)cc2)NC(=O)[C@H]1NC(=O)[C@H](CCCN=C(N)N)NC(=O)[C@@H](N)CC(=O)O (H-DR[Pen]Y[Pen]HPF-OH; disulfide 3-5)	
	> 100000 nM		CC[C@H](C)[C@@H](C(=O)N[C@@H](Cc1cnc[nH]1)C(=O)N1CCC[C@H]1C(=O)N[C@@H](Cc1ccccc1)C(=O)O)N1Cc2cc(NC(=O)[C@H](CCCN=C(N)N)NC(=O)[C@@H](N)CC(=O)O)ccc2[C@@H](Cc2ccc(O)cc2)C1=O	
